Screening results from PubChem BioAssay.
Only some compounds are listed: those with a hit (about 1.8% of all), similar ones and a draw of the others.
CSN deneddyl inh: inhibitors of CSN-mediated cullin deneddylation, primary screen, biochemical, fluorescence polarization, uHTS; inhibition, % at 12.5 µM; Purified CSN, SCF-Nedd8-OG deneddylation; COP9 signalosome complex subunit 5 (Homo sapiens), Q92905; actives 0.38% (n = 360,000);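 active = pattern-corrected inhibition above about 35%, with an unprinted fluorescence ratio check between 0.5 and 1.5, limit read from the data, passing the limit was not always enough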
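test system = HEK293T-derived human Csn5 enzyme | amount = 0.24 nM Csn5 enzyme, final concentration | medium = Tris/NaCl/DTT buffer, pH 7.5 | schedule = 90 min reaction at room temperature | signal = FP | evaluation = inhibition of Csn5 cleavage, % | compound dosing = single dose of 12.5 µM compound with 0.25% DMSO | probe or stimulus = 10 nM SCFSkp2-Nedd8OG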
TPT1 inh: Candida albicans TPT1 enzyme inhibitors, primary screen, biochemical, fluorescence polarization; tRNA 2'-phosphotransferase TPT1 (Candida albicans SC5314); recombinant caTPT1, FP RNA substrate dephosphorylation; inhibition, % at 5 µM; actives 0.81% (n = 300,000);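 active = inhibition above the mean of all tested compounds plus 3 SD, set per screening campaign, cut at about 24% in these data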
UBC9 SUMO inh: inhibitors of in vitro SUMOylation cascade, primary screen, biochemical, HTRF, uHTS | actives 0.36% (n = 290,000) | inhibition, % at 35 µM | HTRF SUMOylation assay, SAE1/SAE2 + UBC9; in the data active = inhibition above about 50%, passing the limit was not always enough
Target sequence (P63279 whole entry, looked up): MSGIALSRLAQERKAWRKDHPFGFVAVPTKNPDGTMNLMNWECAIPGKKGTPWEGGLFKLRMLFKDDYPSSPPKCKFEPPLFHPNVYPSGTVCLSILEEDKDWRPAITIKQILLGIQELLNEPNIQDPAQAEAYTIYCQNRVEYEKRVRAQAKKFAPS
Rpn11 inh: Rpn11 (PSMD14) deubiquitinase inhibitors, primary screen, biochemical, fluorescence polarization, uHTS. AID 588493, 2011. actives 0.59% (n = 360,000). calls only at 20 µM. human 26S proteasome, Ub4-pepOG fluorescence polarization; 20S core pre-blocked with epoxomicin. 26S proteasome non-ATPase regulatory subunit 14 (Homo sapiens), O00487;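 active = inhibition at 20 µM, scaled to each plate's controls, above about 33%, limit read from the data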
SENP1 inh: human SENP1 catalytic domain inhibitors, primary screen, biochemical, FRET, uHTS; AID 624204, 2012; actives 0.21% (n = 360,000); recombinant SENP1 catalytic domain, CyPet-SUMO1-YPet FRET cleavage; inhibition, % at 10 µM;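 active = inhibition at least 30% at 10 µM, raw YFP signal under a set limit, fluorescence ratio 0.5 to 1.5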
Target sequence (Q9P0U3 419-644 limits assumed): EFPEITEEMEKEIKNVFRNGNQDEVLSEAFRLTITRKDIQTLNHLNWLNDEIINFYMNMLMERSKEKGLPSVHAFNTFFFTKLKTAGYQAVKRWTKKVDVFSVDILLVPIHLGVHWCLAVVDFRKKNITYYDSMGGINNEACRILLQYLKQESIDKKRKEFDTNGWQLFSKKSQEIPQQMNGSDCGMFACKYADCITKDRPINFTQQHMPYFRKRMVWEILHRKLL
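Test system: human SENP1 catalytic domain; medium: Tris pH 8 buffer plus EDTA, NaCl, BME, BSA, NP40, catalase; incubation: 50 min reaction at room temperature; technique: FRET, CFP and YFP emission; controls: no-enzyme low control and enzyme-plus-DMSO high control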
HNF4A DNA FP: change in binding of human HNF4A to DNA, primary screen, biochemical, fluorescence polarization, FITC-DNA | Hepatocyte nuclear factor 4-alpha (Homo sapiens), P41235 | 1 h | activity change, % at 10 µM | actives 0.3% (n = 360,000); in the data active = activity change above about 30%, passing the limit was not always enough
A number is an active result; n = inactive; x = no result given; + = active, no number.

SMILES	CSN deneddyl inh	TPT1 inh	UBC9 SUMO inh	Rpn11 inh	SENP1 inh	HNF4A DNA FP
N#Cc1cc(N2CCCCC2)c([N+](=O)[O-])cc1C#N	n	n	n	n	n	n
Cc1ccc(N2CSC3=C(C#N)C(c4cccs4)CC(=O)N3C2)cc1 (stereo not given)	n	n	n	n	n	n
COc1ccc(C(C[N+](=O)[O-])c2c(C)[nH]n(-c3ccccc3)c2=O)cc1 (stereo not given)	n	n	87.0	n	n	n
COc1ccccc1C(=O)NNC(=O)CCCN1C(=O)/C(=C/c2cccs2)SC1=S	n	n	n	x	n	40
O=C1C2C(C(=O)N1/N=C/c1cc([N+](=O)[O-])ccc1O)C1C=CC2C12CC2 (stereo not given)	n	n	n	n	n	n
O=C(NNC(=O)c1ccccc1Cl)c1cccnc1	n	n	n	n	n	n
C=CCNC(=O)C1CCN(c2ccc(S(=O)(=O)N3CCOCC3)cc2Cl)CC1	n	n	n	n	n	n
CCCCCCCC1CC(CSc2ncn[nH]2)OC1=O (stereo not given)	54	n	n	n	n	n
CCOC(=O)c1c(NC(=O)CC2Sc3ccc(C(F)(F)F)cc3NC2=O)sc(C)c1C (stereo not given)	n	n	n	n	n	n
O=C(NCc1ccccc1)C1c2ccccc2Oc2ccccc21	n	n	n	n	n	n
Cn1nnnc1SCc1ccc(Cl)cc1	n	n	n	n	n	n
O=C1/C(=C/c2ccccn2)COc2ccccc21	n	n	n	n	n	n
CCOC(=O)CC1CCCCN1C(=O)c1ccc2nc(CCOC)oc2c1 (stereo not given)	n	n	n	n	n	n
O=C(Nc1ccc2nc(-c3cccs3)c(-c3cccs3)nc2c1)NC1CC1	n	n	n	+	n	n
COc1ccc(S(=O)(=O)N2CCCCCC2)cc1NC(=O)Cc1cccc(C(F)(F)F)c1	n	x	x	n	n	n
O=C(C(=O)N1CCN(c2ccc(F)cc2)CC1)N1CCCCC1	n	n	n	n	n	n
Nc1ccc2c(S(=O)(=O)O)cccc2c1S(=O)(=O)O	n	x	x	n	n	n
CSCCC(NC(=O)c1ccc(C(C)(C)C)cc1)C(=O)OCC(=O)N1CCCC1=O (stereo not given)	67	x	x	n	n	n
COc1cc(C2c3c([nH]c(=O)[nH]c3=O)Nc3ccc4ccccc4c32)cc(OC)c1OC (stereo not given)	66	n	77	n	n	n
O=[N+]([O-])c1ccc2nc(CCCc3nc4ccc([N+](=O)[O-])cc4[nH]3)[nH]c2c1	n	n	68.6	n	n	n
CC(OC(=O)c1ccccc1NCCO)C(=O)Nc1ccc(S(=O)(=O)N2CCOCC2)cc1 (stereo not given)	n	n	x	n	n	n
C#CCOCCOCCOCCNc1nc(N2CCN(C(=O)CCCCCCCCCCNC(=O)[C@H](CCCCN)n3cc(C)nn3)CC2)nc(N2CCN(C(=O)CCCCCCCCCCNC(=O)[C@H](CCCCN)n3cc(CCCC(=O)O)nn3)CC2)n1	n	n	x	n	n	38
Cc1nc(NN)nc(NCc2ccccc2)n1	n	n	n	n	n	n
CCOC(=O)C1C(=O)NC(SCC(=O)Nc2nccs2)=C(C#N)C1c1ccccc1OCC (stereo not given)	n	n	n	+	n	n
O=c1ccc2cc3c([nH]c4ccc(Br)cc43)oc-2c1O	n	n	n	+	n	n
